Test results as given in paper PMC8968902 (Haematologica, 2021).

What was measured:
TNFa [1] = conditions: BTKi-naïve patients; cited from earlier work
CCL4 [2] = conditions: BTKi-naïve patients; cited from earlier work
CCL3 [3] = conditions: BTKi-naïve patients; cited from earlier work
[4] = reported half-lives; cited from earlier work
CCL4 [5] = assay: Serum cytokine levels by ELISA in CLL patients; assay type: in vivo, human; conditions: after one cycle, 246, 328 and 410 mg dose levels
CCL3 [6] = assay: Serum cytokine levels by ELISA in CLL patients; assay type: in vivo, human; conditions: after one cycle, 246, 328 and 410 mg dose levels
[7] = test system: relapsed/refractory CLL or other B-cell malignancies; assay: Phase Ib dose-escalation study: clinical activity; assay type: in vivo, human
TNFa [8] = assay: Serum cytokine levels by ELISA in CLL patients; assay type: in vivo, human; conditions: after one cycle, 246, 328 and 410 mg dose levels
[9] = Pharmacokinetics in patients; assay type: in vivo, human; conditions: 38 patients, 20.5-410 mg BID
Outline: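 Phase Ib, patients with relapsed/refractory CLL or other B-cell malignancies; test compound given orally as capsules twice daily at seven escalating dose levels, 20.5 mg/dose up to 410 mg BID. Pharmacokinetic data from 38 patients across the ~12 hour dosing interval; trough concentrations taken on cycle 1 day 8.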

BTK WT = BTK WT (Homo sapiens, UniProt Q06187); assay: In vitro cellular assay, BTK residence time, BTK WT; assay type: cell-based; conditions: read-out: BTK residence time
Chain of BTK WT (Q06187 whole entry): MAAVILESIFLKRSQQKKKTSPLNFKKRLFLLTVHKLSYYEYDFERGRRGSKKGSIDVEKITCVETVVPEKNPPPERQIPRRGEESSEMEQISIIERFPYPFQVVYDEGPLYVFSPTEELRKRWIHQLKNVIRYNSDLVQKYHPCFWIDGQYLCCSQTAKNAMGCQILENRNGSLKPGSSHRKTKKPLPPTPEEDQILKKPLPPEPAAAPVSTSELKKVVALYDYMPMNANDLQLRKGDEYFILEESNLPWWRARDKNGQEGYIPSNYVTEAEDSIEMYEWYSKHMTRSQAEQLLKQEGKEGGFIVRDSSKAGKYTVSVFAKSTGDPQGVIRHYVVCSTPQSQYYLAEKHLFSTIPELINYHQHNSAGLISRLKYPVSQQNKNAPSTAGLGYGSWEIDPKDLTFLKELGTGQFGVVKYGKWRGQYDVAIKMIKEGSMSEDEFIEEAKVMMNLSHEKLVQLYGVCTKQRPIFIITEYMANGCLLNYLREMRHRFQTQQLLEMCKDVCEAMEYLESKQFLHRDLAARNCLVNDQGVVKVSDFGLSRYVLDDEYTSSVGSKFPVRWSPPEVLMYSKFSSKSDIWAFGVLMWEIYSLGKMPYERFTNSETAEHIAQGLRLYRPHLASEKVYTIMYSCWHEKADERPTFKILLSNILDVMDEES

[10] = Phase Ib dose-escalation study: safety and tolerability in patients; assay type: in vivo, human
Protein binding = assay type: in vitro ADME

SMILES: C=CC(=O)N1CCC[C@@H](n2nc(-c3ccc(Oc4ccccc4)cc3)c3c(N)ncnc32)C1 [Ibrutinib, ibrutinib]
- Median decrease in TNFa (TNFa [1]): ≥ 80%
- Median decrease in CCL4 (CCL4 [2]): ≥ 80%
- Median decrease in CCL3 (CCL3 [3]): ≥ 80%

SMILES: O=C(c1ccc(Oc2ccccc2)cc1Cl)c1c[nH]c2ncnc(N[C@@H]3CC[C@@H](CO)OC3)c12 [ARQ 531]
- Half-life [4]: ~55 h

SMILES: COc1ccc(F)cc1C(=O)NCc1ccc(-c2nn([C@@H](C)C(F)(F)F)c(N)c2C(N)=O)cc1 [Pirtobrutinib, pirtobrutinib]
- Half-life [4]: approximately 20 hours

SMILES: NC(=O)[C@H]1CCN(c2ncnc(N)c2F)C[C@@H]1N1CCC[C@@H](Nc2cc(Cl)cc(C(F)(F)F)c2)C1=O [Vecabrutinib, vecabrutinib]
- Mean reduction in serum CCL4 (CCL4 [5]): 33-59%
- Mean reduction in serum CCL3 (CCL3 [6]): 34-62%
- Best response of stable disease (SD), patients ([7]; 11 CLL, 1 MCL, 1 marginal zone lymphoma): 13 patients
- Patients with PR or SD who received vecabrutinib for ≥6 months ([7]; of 14 patients with PR or SD): Eight
- Median time on study treatment ([7]; patients with PR or SD): 28.5 weeks
- Mean reduction in serum TNFa (TNFa [8]): 24-57%
- Dose proportionality of exposure and median steady-state Ctrough [9]: approximately dose-proportional
- residence time (BTK WT): 15 min
- Grade ≥3 AE at the two highest dose levels ([10]; 328 and 410 mg BID): no grade ≥3 AE observed
- AE considered treatment-related by the investigator: anemia ([10]; all patients): 10%
- AE considered treatment-related by the investigator: fatigue ([10]; all patients): 10%
- Grade ≥3 AE: anemia ([10]; all patients): 23%
- Grade ≥3 AE: thrombocytopenia ([10]; all patients): 10%
- Patients with one or more serious AE (SAE) ([10]; all patients): seven
- Treatment-emergent AE: anemia ([10]; all patients): 31%
- Treatment-emergent AE: dyspnea ([10]; all patients): 21%
- Treatment-emergent AE: fatigue ([10]; all patients): 21%
- Treatment-emergent AE: headache ([10]; all patients): 21%
- Treatment-emergent AE: nausea ([10]; all patients): 21%
- Maximum-tolerated dose ([10]; doses 20.5-410 mg BID): not reached
- Cardiac events or clinically significant electrocardiogram findings ([10]; human, in vivo): no cardiac events or clinically significant electrocardiogram findings
- Dose-dependent toxicity ([10]; human, in vivo): No obvious pattern of dose-dependent toxicity
- SAE related to study treatment per the investigator ([10]; human, in vivo): No SAE were considered related to study treatment
- SAE: hematuria ([10]; human, in vivo): 1 patient
- SAE: intestinal perforation ([10]; human, in vivo): 1 patient
- SAE: lymphocytosis ([10]; human, in vivo): 1 patient
- Dose up to which well-tolerated ([10]; oral capsules, highest dose studied): 410 mg BID
- Protein bound (Protein binding): 98.7%
